Data reported in ChEMBL document CHEMBL3872268, “3-Amino-thieno[2,3-b]pyridines as microtubule-destabilising agents: Molecular modelling and biological evaluation in the sea urchin embryo and human cancer cells” (Bioorg Med Chem, 2017).
Activity calls are given as the source filed them.

Experiments:
[1] = test system: Paracentrotus lividus; test: Induction of microtubule destabilization activity in sea urchin free-swimming blastulae assessed as embryo spinning measured after 0.25 to 20 hrs; conditions: Blastula
Outline: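 Free-swimming blastulae just after hatching (8–10 h post-fertilisation) were cultured in filtered seawater at room temperature. They were treated with 2-fold decreasing concentrations (DMSO stock diluted 10-fold in EtOH; final DMSO ≤0.05%, EtOH ≤1%). Spinning and lack of forward movement were observed by light microscopy after 15 min to 20 h. The value is the effective threshold concentration, from duplicate measurements.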

[2] = test system: Paracentrotus lividus; test: Induction of microtubule destabilization in sea urchin embryo assessed as cleavage alteration exposed 8 to 20 mins after fertilization and 45 to 55 mins before first mitotic cycle completion measured 2.5 to 5.5 hrs after fertilization
Outline: (§1)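 Gametes were obtained by intracoelomic injection of 0.5 M KCl, and eggs were fertilised in filtered seawater. Embryos were cultured at room temperature with paddle agitation (60 rpm), as a monolayer at up to 2000 embryos/mL. Eggs were exposed 8–20 min post-fertilisation to 2-fold decreasing concentrations (10 mM DMSO stock diluted 10-fold in EtOH). Cleavage was scored microscopically at 2.5–5.5 h. The read-out was the threshold concentration, in duplicate.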

[3] = test system: Paracentrotus lividus; test: Induction of microtubule destabilization in sea urchin embryo assessed as cleavage arrest exposed for 8 to 20 mins after fertilization and 45 to 55 mins before first mitotic cycle completion measured 2.5 to 5.5 hrs after fertilization; outline: as §1
[4] = Growth inhibition of human NCI60 cells at 10 uM incubated for 48 hrs by sulforhodamine B assay relative to control; type: functional; conditions: NCI60, 48 h, read-out: GI
Outline: (§2)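 NCI Developmental Therapeutics Program panel of sixty human tumour cell lines. Compounds were screened first at a single 10 μM dose (percent growth inhibition), and dose-response curves were run for active ligands. GI50 is the concentration giving 50% growth inhibition, reported as the mean across the 60 lines.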

[5] = test system: Paracentrotus lividus; test: Induction of microtubule destabilization in sea urchin embryo assessed as formation of tuberculate eggs for 8 to 20 mins after fertilization and 45 to 55 mins before first mitotic cycle completion measured 2.5 to 5.5 hrs after fertilization
Outline: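 Sea urchin gametes were obtained by intracoelomic 0.5 M KCl injection, and embryos were cultured in filtered seawater at room temperature at up to 2000 embryos/mL. Fertilised eggs were exposed to 2-fold decreasing concentrations from 10 mM DMSO stocks diluted 10-fold in 96% EtOH. Final DMSO was kept ≤0.05% and EtOH ≤1%. Microscopic scoring gave the EC, the threshold causing 100% cleavage alteration, in duplicate.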

[6] = Toxicity in sea urchin embryo assessed as induction of embryo disintegration at early pluteus stage; conditions: paracentrotus lividus
[7] = Toxicity in sea urchin embryo assessed as induction of embryo death at early pluteus stage; conditions: paracentrotus lividus
[8] = test system: Paracentrotus lividus; test: Induction of microtubule destabilization in sea urchin embryo assessed as developmental retardation at later stages of development
[9] = test system: Paracentrotus lividus; test: Induction of microtubule destabilization in sea urchin embryo assessed as alteration at later stages of development
[10] = Growth inhibition of human NCI60 cells incubated for 48 hrs by sulforhodamine B assay; type: functional; conditions: NCI60, 48 h; outline: as §2

Compound: Nc1c(C(=O)c2ccc(Cl)cc2)sc2nc3c(cc12)CCCC3
- EC [1]: > 4 µM
- EC [2]: 0.5 µM
- EC [3]: > 4 µM
- inhibition of growth at 10 µM [4]: 7.8%

Compound: Nc1c(C(=O)c2ccc(Br)cc2)sc2nc3c(cc12)CCC3
- EC [1]: > 4 µM
- EC [2]: 1 µM
- EC [3]: > 4 µM
- inhibition of growth at 10 µM [4]: 19.3%

Compound: Cc1ccc(C(=O)c2sc3nc(C)ccc3c2N)cc1
- EC [1]: > 10 µM
- EC [2]: 1 µM
- EC [3]: 4 µM
- Activity [5]: Active

Compound: Cc1ccc(C(=O)c2sc3nc4c(cc3c2N)CCCC4)cc1
- EC [1]: > 4 µM
- EC [2]: 0.02 µM
- EC [3]: 2 µM
- inhibition of growth at 10 µM [4]: 16.4%
- Activity [5]: Active

Compound: Nc1c(C(=O)c2ccccc2)sc2nc3c(cc12)N1CCC3CC1
- EC [1]: > 4 µM
- EC [2]: > 4 µM
- EC [3]: > 4 µM
- inhibition of growth at 10 µM [4]: 7.3%

Compound: Nc1c(C(=O)c2ccccc2)sc2nc3c(cc12)CCCC3
- EC [1]: 0.5 µM
- EC [2]: 0.02 µM
- EC [3]: 0.2 µM

Compound: N#Cc1cc2c(N)c(C(=O)c3ccc(F)cc3)sc2nc1N
- EC [1]: > 4 µM
- EC [2]: 4 µM
- EC [3]: > 4 µM

Compound: Nc1c(C(=O)c2ccc(Cl)cc2)sc2nc(-c3cccs3)ccc12
- EC [1]: > 4 µM
- EC [2]: > 4 µM
- EC [3]: > 4 µM
- Activity [6]: Toxic
- Activity [7]: Toxic

Compound: Cc1cc(C)c2c(N)c(C(=O)c3ccc4c(c3)OCCO4)sc2n1
- EC [1]: > 4 µM
- EC [2]: 1 µM
- EC [3]: > 4 µM
- inhibition of growth at 10 µM [4]: 2%

Compound: COc1ccc(C(=O)c2sc3nc4c(c(-c5ccncc5)c3c2N)CCCC4)cc1OC
- EC [1]: > 4 µM
- EC [2]: > 4 µM
- EC [3]: > 4 µM
- Activity [8]: Active
- Activity [9]: Active

Compound: COc1ccc(C(=O)c2sc3nc4c(cc3c2N)N2CCC4CC2)cc1OC
- EC [1]: > 4 µM
- EC [2]: > 4 µM
- EC [3]: > 4 µM
- inhibition of growth at 10 µM [4]: 11.7%
- Activity [8]: Active
- Activity [9]: Active

Compound: Cc1cccc(NC(=O)c2sc3nc4c(cc3c2N)CCCC4)c1C
- EC [1]: 0.5 µM
- EC [2]: 0.01 µM
- EC [3]: 0.1 µM

Compound: COc1ccc(C(=O)c2sc3nc(-c4cccs4)ccc3c2N)cc1OC
- EC [1]: > 4 µM
- EC [2]: 4 µM
- EC [3]: > 4 µM
- inhibition of growth at 10 µM [4]: 52.6%
- GI50 [10]: 6.31 µM
- Activity [6]: Toxic
- Activity [7]: Toxic

Compound: COc1ccc(C(=O)c2sc3nc(N)c(C#N)cc3c2N)cc1OC
- EC [1]: > 4 µM
- EC [2]: 4 µM
- EC [3]: > 4 µM
- inhibition of growth at 10 µM [4]: 4.6%

Compound: Nc1c(C(=O)c2ccc(F)cc2)sc2nc3c(cc12)CCCC3
- EC [1]: > 4 µM
- EC [2]: 0.2 µM
- EC [3]: > 4 µM
- inhibition of growth at 10 µM [4]: 26.7%

Compound: Cc1cc(C)c2c(N)c(C(=O)c3ccc(Br)cc3)sc2n1
- EC [1]: > 4 µM
- EC [2]: > 4 µM
- EC [3]: > 4 µM

Compound: Cc1ccc(C(=O)c2sc3nc4c(cc3c2N)CCC4)cc1
- EC [1]: > 4 µM
- EC [2]: 0.2 µM
- EC [3]: > 4 µM

Compound: Nc1c(C(=O)c2ccc3c(c2)OCO3)sc2nc(-c3ccncc3)ccc12
- EC [1]: > 4 µM
- EC [2]: > 4 µM
- EC [3]: > 4 µM
- Activity [8]: Active
- Activity [9]: Active

Compound: Nc1c(C(=O)c2ccc(Br)cc2)sc2ncccc12
- EC [1]: > 4 µM
- EC [2]: 1 µM
- EC [3]: > 4 µM

Compound: COc1ccc(C(=O)c2sc3nc(-c4cccs4)ccc3c2N)cc1
- EC [1]: > 4 µM
- EC [2]: > 4 µM
- EC [3]: > 4 µM
- Activity [6]: Toxic
- Activity [7]: Toxic

Compound: Cc1ccc(C(=O)c2sc3nc4c(cc3c2N)CCCC4)c(C)c1
- EC [1]: > 5 µM
- EC [2]: 0.05 µM
- EC [3]: 0.2 µM
- inhibition of growth at 10 µM [4]: 78.9%
- GI50 [10]: 0.28 µM
- Activity [5]: Active

Compound: COc1ccccc1-c1ccc2c(N)c(C(=O)c3ccc4c(c3)OCO4)sc2n1
- EC [1]: > 4 µM
- EC [2]: > 4 µM
- EC [3]: > 4 µM
- inhibition of growth at 10 µM [4]: 37.4%
- GI50 [10]: 5.13 µM
- Activity [8]: Active
- Activity [9]: Active

Compound: N#Cc1cc2c(N)c(C(=O)c3ccc(Cl)cc3)sc2nc1N
- EC [1]: > 4 µM
- EC [2]: > 4 µM
- EC [3]: > 4 µM
- inhibition of growth at 10 µM [4]: 0.5%
- Activity [8]: Active
- Activity [9]: Active

Compound: Nc1c(C(=O)c2ccc(Br)cc2)sc2nc3c(cc12)CCCC3
- EC [1]: > 4 µM
- EC [2]: 0.5 µM
- EC [3]: > 4 µM
- inhibition of growth at 10 µM [4]: 8.1%

Compound: COc1ccc(C(=O)c2sc3nc(C)cc(C)c3c2N)cc1OC
- EC [1]: > 4 µM
- EC [2]: > 4 µM
- EC [3]: > 4 µM
- inhibition of growth at 10 µM [4]: 14.2%

Compound: Nc1c(C(=O)Nc2cccc(C(F)(F)F)c2)sc2nc3c(cc12)CCCCC3
- EC [1]: > 4 µM
- EC [2]: > 4 µM
- EC [3]: > 4 µM

Compound: Nc1c(C(=O)c2ccc3c(c2)OCO3)sc2nc3c(c(C(F)(F)F)c12)CCCC3
- EC [1]: > 4 µM
- EC [2]: > 4 µM
- EC [3]: > 4 µM
- Activity [8]: Active
- Activity [9]: Active

Compound: Cc1cccc(NC(=O)c2sc3nc4c(cc3c2N)CCC4)c1C
- EC [1]: 5 µM
- EC [2]: 0.05 µM
- EC [3]: 0.5 µM

Compound: Cc1ccc2c(N)c(C(=O)c3ccc(Cl)cc3)sc2n1
- EC [1]: > 4 µM
- EC [2]: 0.5 µM
- EC [3]: > 4 µM
- inhibition of growth at 10 µM [4]: 18.4%

Compound: COc1ccc(C(=O)c2sc3nc4c(c(-c5ccccc5)c3c2N)CCCC4)cc1OC
- EC [1]: > 4 µM
- EC [2]: > 4 µM
- EC [3]: > 4 µM
- Activity [8]: Active
- Activity [9]: Active

Compound: COc1ccc(C(=O)c2cc(OC)c(OC)c(OC)c2)cc1O [PHENSTATIN]
- EC [1]: 0.5 µM
- EC [2]: 0.01 µM
- EC [3]: 0.05 µM
- GI50 [10]: 0.06 µM

Compound: COc1ccc(C(=O)c2sc3nc(-c4ccncc4)ccc3c2N)cc1OC
- EC [1]: > 4 µM
- EC [2]: 4 µM
- EC [3]: > 4 µM
- inhibition of growth at 10 µM [4]: 17.1%

Compound: Nc1c(C(=O)c2ccc3c(c2)OCO3)sc2nc3c(cc12)CCCC3
- EC [1]: > 5 µM
- EC [2]: 0.025 µM
- EC [3]: 0.5 µM
- Activity [5]: Active

Compound: Nc1c(C(=O)Nc2ccccc2)sc2nc3c(cc12)CCCCC3
- EC [1]: 0.2 µM
- EC [2]: 0.01 µM
- EC [3]: 0.04 µM

Compound: COc1ccc(C(=O)c2sc3nc4c(cc3c2N)N2CCC4CC2)cc1
- EC [1]: > 4 µM
- EC [2]: > 4 µM
- EC [3]: > 4 µM
- inhibition of growth at 10 µM [4]: 11.5%
- Activity [8]: Active
- Activity [9]: Active

Compound: COC(=O)Nc1nc2cc(C(=O)c3cccs3)ccc2[nH]1 [NOCODAZOLE]
- EC [1]: 0.1 µM
- EC [2]: 0.005 µM
- EC [3]: 0.001 µM
- GI50 [10]: 0.0389 µM

Compound: COc1ccc(C(=O)c2sc3nc(-c4ccccc4OC)ccc3c2N)cc1OC
- inhibition of growth at 10 µM [4]: 43.5%
- GI50 [10]: 7.94 µM

Compound: Nc1c(C(=O)Nc2ccccc2)sc2nc3c(cc12)CCCC3
- EC [1]: 0.2 µM
- EC [2]: 0.01 µM
- EC [3]: 0.05 µM

Compound: COc1ccc(C(=O)c2sc3nc4c(cc3c2N)CCCC4)cc1OC
- EC [1]: > 5 µM
- EC [2]: 0.5 µM
- EC [3]: 4 µM
- inhibition of growth at 10 µM [4]: 60.5%
- GI50 [10]: 3.24 µM
- Activity [5]: Active

Compound: COc1ccc(C(=O)c2sc3nc4c(cc3c2N)CCCC4)cc1
- EC [1]: > 5 µM
- EC [2]: 0.5 µM
- EC [3]: > 4 µM

Compound: CN1CCc2nc3sc(C(=O)c4ccccc4)c(N)c3cc2C1
- EC [1]: > 4 µM
- EC [2]: 4 µM
- EC [3]: > 4 µM
- inhibition of growth at 10 µM [4]: 13.3%
- Activity [8]: Active
- Activity [9]: Active
